{"data": "Measured values of several laboratories", "HRH3": "Histamine H3 receptor (HRH3, Homo sapiens, UniProt Q9Y5N1)", "CYP1B1": "Cytochrome P450 1B1 (CYP1B1, Homo sapiens, UniProt Q16678)", "SLC10A2": "Ileal sodium/bile acid cotransporter (SLC10A2, Homo sapiens, UniProt Q12908)", "Hypoxanthine-guanine-xanthine phosphoribosyltransferase": "Hypoxanthine-guanine-xanthine phosphoribosyltransferase (Plasmodium falciparum, UniProt P20035)", "DRD5": "D(1B) dopamine receptor (DRD5, Homo sapiens, UniProt P21918)", "WDR5": "WD repeat-containing protein 5 (WDR5, Homo sapiens, UniProt P61964)"}
{"Compound": "CN(C)c1ccc(/C=C2\\CCc3cc(OCCCN4CCCCC4)ccc3C2=O)cc1", "target": "HRH3", "test": "ligand displacement, radioligand", "setting": "cell membranes", "Ki [µM]": 0.07}
{"Compound": "COc1cc(O)c(CC=C(C)C)c2c1C(=O)CC(c1ccc(O)cc1)O2 (stereo not drawn)", "target": "CYP1B1", "test": "enzyme activity, inhibitor, fluorescence", "setting": "15 min, pH 7.4", "Ki [µM]": 0.54}
{"Compound": "CCCCNc1cc(C(=O)O)cc(S(N)(=O)=O)c1Oc1ccccc1", "target": "SLC10A2", "test": "transporter uptake, inhibitor", "Ki [µM]": 225}
{"Compound": "c1cc2c(cc1OCCCCCN1CCCCCC1)CCC2", "target": "HRH3", "test": "ligand displacement, radioligand", "setting": "cell membranes", "Ki [µM]": 0.0645}
{"Compound": "O=C1CCCc2ccc(OCc3ccc(OCCCN4CCCCC4)cc3)cc21", "target": "HRH3", "test": "ligand displacement, radioligand", "setting": "cell membranes", "Ki [µM]": 0.017}
{"Compound": "O=C1CN(CC[C@@H](CO)NCc2c[nH]c3c(O)nc(O)nc23)S(=O)(=O)N1", "target": "Hypoxanthine-guanine-xanthine phosphoribosyltransferase", "test": "enzyme activity, inhibitor", "setting": "pH 7.4", "Ki [µM]": "> 20"}
{"Compound": "CCOC(=O)[C@](CC)(CCCS(=O)(=O)CCOCCOCCNC(=O)OC(C)(C)C)NC(=O)c1ccc(C2CC2)c(Cc2ccc(F)cc2)n1", "target": "Cannabinoid receptor 2 (CNR2, Homo sapiens, UniProt P34972)", "test": "ligand displacement, radioligand", "setting": "cell membranes", "Ki [µM]": 0.045}
{"Compound": "COc1cc(O)c(CC=C(C)C)c(O)c1C(=O)/C=C/c1ccc(O)cc1", "target": "CYP1B1", "test": "enzyme activity, inhibitor, fluorescence", "setting": "15 min, pH 7.4", "Ki [µM]": 0.17}
{"Compound": "CCOC(=O)C1=C(COCCN)NC(C)=C(C(=O)OC)C1c1ccccc1Cl (stereo not drawn)", "target": "SLC10A2", "test": "transporter uptake, inhibitor", "Ki [µM]": "< 100"}
{"Compound": "C#Cc1cccc(-c2cc(=O)c3ccccc3o2)c1", "target": "CYP1B1", "test": "enzyme activity, inhibitor, fluorescence", "setting": "6 min, pH 7.6", "Ki [µM]": 0.16}
{"Compound": "O=C1CN(C[C@@H](CO)NCc2c[nH]c3c(O)nc(O)nc23)S(=O)(=O)N1", "target": "Hypoxanthine-guanine-xanthine phosphoribosyltransferase", "test": "enzyme activity, inhibitor", "setting": "pH 7.4", "Ki [µM]": "> 20"}
{"Compound": "O=C1CCCc2cc(OCCCN3CCCCC3)ccc21", "target": "HRH3", "test": "ligand displacement, radioligand", "setting": "cell membranes", "Ki [µM]": 0.068}
{"Compound": "CCCCN1CCC(COC(=O)c2ccc(N)c(OCF)c2)CC1", "target": "DRD5", "test": "cell-free assay, radioligand", "Ki [µM]": "> 10"}
{"Compound": "COc1ccccc1N1CCN(CCCCN2CCc3ccccc3C2=O)CC1", "target": "DRD5", "test": "ligand displacement, radioligand", "Ki [µM]": 6.86}
{"Compound": "CN1CCN(CCCOc2ccc(Nc3nccc(NCc4ccccc4)n3)cc2)CC1", "target": "HRH3", "test": "ligand displacement, radioligand", "setting": "cell membranes", "Ki [µM]": 0.383}
{"Compound": "Cc1nc(F)ccc1-c1cc(C(=O)NCc2ccc(Cl)c(Cl)c2)ccc1Cn1ccn(C)c1=N", "target": "WDR5", "test": "ligand displacement, TR-FRET", "Ki [µM]": "> 0.033"}
{"Compound": "O=C1CN(C[C@@H](CO)NCc2c[nH]c3c(O)ncnc23)S(=O)(=O)N1", "target": "Hypoxanthine-guanine-xanthine phosphoribosyltransferase", "test": "enzyme activity, inhibitor", "setting": "pH 7.4", "Ki [µM]": "> 20"}
{"Compound": "CCOc1c(O)cc(Br)c2c1CN1CCc3cc(OCC(F)F)c(O)cc3[C@@H]1C2", "target": "DRD5", "test": "cell-free assay, radioligand", "Ki [µM]": 0.082}
{"Compound": "O=C1c2ccccc2CCN1CCCCN1CCN(c2ccccn2)CC1", "target": "DRD5", "test": "ligand displacement, radioligand", "Ki [µM]": 9.36}
{"Compound": "O=c1c(O)c(NCC[C@@H](CO)NCc2c[nH]c3c(O)ncnc23)c1=O", "target": "Hypoxanthine-guanine-xanthine phosphoribosyltransferase", "test": "enzyme activity, inhibitor", "setting": "pH 7.4", "Ki [µM]": "> 20"}
{"Compound": "CCCCCCCC/C=C\\CCCCCCCC(=O)NC(CO)(CO)CO", "target": "DRD5", "test": "ligand displacement, radioligand", "Ki [µM]": "> 10"}
{"Compound": "COc1cc(CNC(=O)c2cccc(CNC3=NCCN3)c2F)cc(OC)c1", "target": "WDR5", "test": "ligand displacement, FP", "Ki [µM]": 1.23}
{"Compound": "COC(=O)C1=C(C)NC(C)=C(C(=O)OC(C)C)C1c1cccc2nonc12 (stereo not drawn)", "target": "SLC10A2", "test": "transporter uptake, inhibitor", "Ki [µM]": 19.4}
{"Compound": "O=C1c2ccccc2CCN1CCCCN1CCN(c2cccc(Cl)c2Cl)CC1", "target": "DRD5", "test": "ligand displacement, radioligand", "Ki [µM]": 2.38}
{"Compound": "COc1ccc([C@@H]2Sc3ccccc3N(CCN(C)C)C(=O)[C@@H]2OC(C)=O)cc1", "target": "SLC10A2", "test": "transporter uptake, inhibitor", "Ki [µM]": 211}
{"Compound": "CN(C)c1ccc(/C=C2\\CCc3cc(OCc4ccc(OCCCN5CCCCC5)cc4)ccc3C2=O)cc1", "target": "HRH3", "test": "ligand displacement, radioligand", "setting": "cell membranes", "Ki [µM]": 0.041}
{"Compound": "Cc1nc(F)ccc1-c1cc(Cn2ccn(C)c2=N)cc(C(=O)NCc2ccc(Cl)c(Cl)c2)c1", "target": "WDR5", "test": "ligand displacement, FP", "Ki [µM]": "< 1e-06"}
{"Compound": "CC(C(=O)O)c1cccc(C(=O)c2ccccc2)c1 (stereo not drawn)", "target": "SLC10A2", "test": "transporter uptake, inhibitor", "Ki [µM]": 178}
{"Compound": "C#Cc1ccc2cc(-c3ccccc3)c(=O)oc2c1", "target": "CYP1B1", "test": "enzyme activity, inhibitor, fluorescence", "setting": "6 min, pH 7.6", "Ki [µM]": 1.72}
{"Compound": "COc1ccc(C2=NN(C3CCCCCC3)C(=O)C3CC=CCC23)cc1-c1ccc(C(=O)N2CCC[C@@H]2C(N)=O)cc1 (mixture of isomers)", "target": "Class 1 phosphodiesterase PDEB1 (PDEB1, Trypanosoma brucei, UniProt Q8WQX9)", "test": "enzyme activity, inhibitor", "Ki [µM]": 0.501}
{"Compound": "CC(=O)S[C@@H]1CC2=CC(=O)CC[C@]2(C)[C@H]2CC[C@@]3(C)[C@@H](CC[C@@]34CCC(=O)O4)[C@H]12", "target": "SLC10A2", "test": "transporter uptake, inhibitor", "Ki [µM]": 110}
{"Compound": "O=c1c(O)c(NC[C@@H](CO)NCc2c[nH]c3c(O)ncnc23)c1=O", "target": "Hypoxanthine-guanine-xanthine phosphoribosyltransferase", "test": "enzyme activity, inhibitor", "setting": "pH 7.4", "Ki [µM]": "> 20"}
{"Compound": "NS(=O)(=O)c1cc(C2(O)NC(=O)c3ccccc32)ccc1Cl (stereo not drawn)", "target": "SLC10A2", "test": "transporter uptake, inhibitor", "Ki [µM]": 707}
{"Compound": "CCc1ccc(OCCCCCCN2CCCC(C)C2)cc1 (stereo not drawn)", "target": "HRH3", "test": "ligand displacement, radioligand", "setting": "cell membranes", "Ki [µM]": 0.0741}
{"Compound": "CN(C(=O)[C@@H]1Cc2ccccc2CN1C(=O)Cc1ccc(Cl)cc1)c1ccc(N2CCCCC2=O)cc1", "target": "Coagulation factor X (F10, Homo sapiens, UniProt P00742)", "test": "enzyme activity, inhibitor, absorbance", "Ki [µM]": 0.65}
{"Compound": "NS(=O)(=O)c1cc2c(cc1Cl)NCNS2(=O)=O", "target": "SLC10A2", "test": "transporter uptake, inhibitor", "Ki [µM]": 2020}
{"Compound": "C#Cc1cccc2oc(-c3ccccc3)cc(=O)c12", "target": "CYP1B1", "test": "enzyme activity, inhibitor, fluorescence", "setting": "6 min, pH 7.6", "Ki [µM]": 0.21}
{"Compound": "O=C(NCc1cc(Cl)cc(Cl)c1)c1cccc(Cn2ccnc2)c1", "target": "WDR5", "test": "ligand displacement, TR-FRET", "Ki [µM]": "> 0.033"}
{"Compound": "CCCc1ccc(OCCCCCN2CCCCC2)cc1", "target": "HRH3", "test": "ligand displacement, radioligand", "setting": "cell membranes", "Ki [µM]": 0.048}
